In ChEMBL document CHEMBL3352217, “Expanding the results of a high throughput screen against an isochorismate-pyruvate lyase to enzymes of a similar scaffold or mechanism” (Bioorg Med Chem, 2014):

Experiments:
[1] = Inhibition of Pseudomonas aeruginosa PAO1 PchB expressed in Escherichia coli BL21(DE3) using isochorismate as substrate assessed as salicylate production by fluorescence spectrometry
How it was run: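 Untagged PchB at 50 nM in 50 mM potassium phosphate pH 8. […] Initial velocities at 25 °C were taken from salicylate fluorescence (ex 310/em 430 nm) over 120 s of the linear phase. IC50 came from dose-response percent inhibition.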

[2] = Inhibition of Pseudomonas aeruginosa PAO1 PchB expressed in Escherichia coli BL21(DE3) using isochorismate as substrate assessed as pyruvate production after 10 mins by microplate reader analysis
How it was run: (§1)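 Pyruvate output at 25 °C, with PchB at 50 nM in 50 mM potassium phosphate pH 8 started with isochorismate, or Irp9 at 200 nM started with chorismate. Substrate was above the 10 µM Km and inhibitor was varied. Samples taken at 2-min points were quenched in 0.25 g/L DNPH in 1 M HCl and held 10 min at 37 °C. NaOH was added and A515 read, converted to pyruvate by standard curve. Runs were in triplicate, giving IC50.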

[3] = biological target: T1, Salicylate synthetase, Irp9 (Yersinia enterocolitica, UniProt Q9X9I8); assay: Inhibition of Yersinia enterocolitica Irp9 using chorismate as substrate assessed as salicylate production by fluorescence spectrometry
T1 sequence (Q9X9I8 whole entry): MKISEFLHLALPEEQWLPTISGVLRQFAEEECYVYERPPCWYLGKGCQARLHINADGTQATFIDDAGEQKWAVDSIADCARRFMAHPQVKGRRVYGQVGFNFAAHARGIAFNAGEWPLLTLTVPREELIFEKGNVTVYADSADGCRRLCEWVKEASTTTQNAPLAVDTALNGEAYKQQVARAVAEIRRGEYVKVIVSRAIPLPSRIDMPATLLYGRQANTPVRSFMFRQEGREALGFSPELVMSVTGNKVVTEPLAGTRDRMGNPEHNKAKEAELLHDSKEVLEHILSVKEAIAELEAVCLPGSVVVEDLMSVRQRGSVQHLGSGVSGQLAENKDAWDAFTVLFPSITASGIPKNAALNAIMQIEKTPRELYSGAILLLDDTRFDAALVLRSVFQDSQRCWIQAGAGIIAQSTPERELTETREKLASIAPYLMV
How it was run: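 Irp9 at 100 nM in 50 mM Tris-HCl pH 7.5, 10 mM MgCl2, 10% glycerol. Reaction was started with chorismate, with inhibitor concentration varied. Initial velocities at 25 °C were taken from salicylate fluorescence (ex 310/em 430 nm) over 120 s of the linear phase. IC50 came from the dose-response.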

[4] = biological target: T1, Salicylate synthetase, Irp9; assay: Inhibition of Yersinia enterocolitica Irp9 using chorismate as substrate assessed as pyruvate production after 10 mins by microplate reader analysis; how it was run: as §1
[5] = biological target: T2, Bifunctional chorismate mutase/prephenate dehydratase (Escherichia coli (strain K12), UniProt P0A9J8); assay: Inhibition of Escherichia coli K-12 EcCM expressed in Escherichia coli BL21 Star (DE3) pLysS using chorismate as substrate assessed as disappearance of chorismate by stopped-flow analysis
T2 sequence (P0A9J8 whole entry): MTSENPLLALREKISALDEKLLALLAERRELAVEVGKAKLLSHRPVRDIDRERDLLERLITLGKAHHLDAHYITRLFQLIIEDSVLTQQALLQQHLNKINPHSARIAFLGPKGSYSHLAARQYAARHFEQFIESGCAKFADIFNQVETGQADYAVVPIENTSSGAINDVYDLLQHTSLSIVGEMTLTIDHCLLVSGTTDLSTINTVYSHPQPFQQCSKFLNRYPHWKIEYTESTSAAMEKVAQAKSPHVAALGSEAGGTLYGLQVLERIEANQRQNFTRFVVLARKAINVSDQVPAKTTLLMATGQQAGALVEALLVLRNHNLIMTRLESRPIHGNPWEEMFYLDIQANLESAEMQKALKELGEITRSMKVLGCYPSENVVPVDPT
How it was run: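 His-tagged EcCM domain was Ni-affinity and size-exclusion purified. Post-mixing concentrations were 500 nM enzyme, chorismate at Km (600 µM) and inhibitor 0–500 µM. Rate was the A310 decrease over 30 s, in triplicate, giving IC50.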

[6] = Inhibition of Pseudomonas aeruginosa PAO1 PchB
Escherichia coli = assay: Ratio of I50 to Km for Escherichia coli Chorismate mutase
How it was run: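 N-His-tagged E. coli chorismate mutase domain (PheA), 500 nM. Chorismate at its Km (600 µM), inhibitor 0–500 µM, all post-mixing. Initial rates from A310 decrease over 30 s, in triplicate. I50 is the concentration giving 50% inhibition at substrate = Km, divided by Km.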

[7] = Competitive inhibition of Pseudomonas aeruginosa PAO1 PchB expressed in Escherichia coli BL21(DE3) using isochorismate as substrate
How it was run: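 Untagged PchB at 50 nM final, in 50 mM potassium phosphate pH 8 (plus 1 mM TCEP for stopped-flow runs), at 25 °C. Isochorismate was varied up to 75 µM and inhibitor up to 1.5 µM. Salicylate formation was followed by fluorescence (excitation 310 nm; emission 430 nm or 360 nm cutoff) as linear initial velocities, over 120 s on a cuvette fluorimeter or 30 s by stopped-flow.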

[8] = biological target: T1, Salicylate synthetase, Irp9; assay: Competitive inhibition of Yersinia enterocolitica Irp9 using chorismate as substrate
How it was run: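 Stopped-flow kinetics at 25 °C in 50 mM Tris pH 7.5, 10 mM MgCl2, 10% glycerol. Final Irp9 was 100 nM, chorismate 0–40 µM and inhibitor 0–10 µM. Enzyme plus inhibitor was mixed with chorismate. Initial velocities came from the rise in salicylate fluorescence (ex 310 nm, 360 nm cutoff filter) over 30 s. Ki and inhibition mode were derived from these rates.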

[9] = biological target: T2, Bifunctional chorismate mutase/prephenate dehydratase; assay: Competitive inhibition of Escherichia coli K-12 EcCM expressed in Escherichia coli BL21 Star (DE3) pLysS using chorismate as substrate
How it was run: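 N-terminally His-tagged chorismate mutase domain of pheA, purified by Ni-chelate and size-exclusion chromatography. Enzyme with inhibitor mixed 1:1 with chorismate. Final concentrations: enzyme 500 nM, chorismate 0–2 mM, inhibitor 0–50 µM. Initial rates read as the 30 s decrease in absorbance at 310 nm, giving Ki and inhibition mode.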

Pseudomonas aeruginosa [10] = assay: Antimicrobial activity against wild-type Pseudomonas aeruginosa PAO1 after 24 hrs by microplate reader analysis in presence of 5 uM FeCl3; format: functional, organism-based; details: PAO1, 24 h
How it was run: (§2)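 Overnight LB cultures were diluted to OD600 0.5 in PMH-D medium. Cells were added to PMH-D containing FeCl3, either 5 µM (iron-limited) or 200 µM (iron-rich), with inhibitor at 0–5 mM (DMSO vehicle). Plates were shaken at 37 °C for 24 h. Cells were then pelleted, the medium was removed, and cells were resuspended in LB. A600 was read. Growth was normalized to no-inhibitor cultures to give EC50.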

Pseudomonas aeruginosa [11] = assay: Antimicrobial activity against wild-type Pseudomonas aeruginosa PAO1 after 24 hrs by microplate reader analysis in presence of 200 uM FeCl3; format: functional, organism-based; how it was run: as §2
Pseudomonas aeruginosa [12] = assay: Antimicrobial activity against Pseudomonas aeruginosa PAO1 PvdA deletion mutant after 24 hrs by microplate reader analysis in presence of 5 uM FeCl3; format: functional, organism-based; details: PAO1, 24 h; how it was run: as §2
Pseudomonas aeruginosa [13] = assay: Antimicrobial activity against Pseudomonas aeruginosa PAO1 PvdA deletion mutant after 24 hrs by microplate reader analysis in presence of 200 uM FeCl3; format: functional, organism-based; how it was run: as §2
Pseudomonas aeruginosa [14] = assay: Antimicrobial activity against Pseudomonas aeruginosa PAO1 PchE deletion mutant after 24 hrs by microplate reader analysis in presence of 5 uM FeCl3; format: functional, organism-based; details: PAO1, 24 h; how it was run: as §2
Pseudomonas aeruginosa [15] = assay: Antimicrobial activity against Pseudomonas aeruginosa PAO1 PchE deletion mutant after 24 hrs by microplate reader analysis in presence of 200 uM FeCl3; format: functional, organism-based; how it was run: as §2
Yersinia enterocolitica = assay: Antimicrobial activity against Yersinia enterocolitica ATCC 9610 after 24 hrs by microplate reader analysis in presence of 5 uM FeCl3; format: functional, organism-based; details: ATCC 9610, 24 h; how it was run: as §2

With `O=C(O)c1cc(S(=O)(=O)Nc2ccccc2C(=O)O)ccc1Br` the IC50 [1] was 0.24 µM, the IC50 [2] was 0.094 µM and the IC50 [3] was “Not Active”. The IC50 [4] was “Not Active” and the IC50 [5] was 200 µM.
With `O=C(O)C1CC2(C(=O)O)C=CC(O)C(C2)O1` (configuration not stated) the Ki [6] was 2 µM and the Ratio (Escherichia coli) was 0.008.
In the case of `COC(=O)Oc1c(Cl)cc2oc(=O)sc2c1[N+](=O)[O-]`, the IC50 [1] is reported as 3.3 µM, the IC50 [2] is reported as 1.8 µM and the IC50 [4] is reported as “Not Active”. It also gave an IC50 [5] of 45 µM.
`O=c1oc2cc(Br)c(O)c(Br)c2s1` gave an IC50 [1] of 10 µM, an IC50 [2] of 10 µM and an IC50 [5] of 120 µM.
In the case of `COC(=O)Oc1c([N+](=O)[O-])cc2oc(=O)sc2c1[N+](=O)[O-]`, the IC50 [1] is reported as 0.87 µM, the IC50 [2] is reported as 0.53 µM and the IC50 [5] is reported as 32 µM. The Ki [7] was 0.35 µM, the Ki [8] was 0.8 µM and the Ki [9] was 40 µM. For the same molecule, the EC50 (Pseudomonas aeruginosa [10]) was > 5000 µM, the EC50 (Pseudomonas aeruginosa [11]) was “Not Active” and the EC50 (Pseudomonas aeruginosa [12]) was > 5000 µM. For the same molecule, the EC50 (Pseudomonas aeruginosa [13]) was “Not Active”, the EC50 (Pseudomonas aeruginosa [14]) was > 5000 µM and the EC50 (Pseudomonas aeruginosa [15]) was “Not Active”. It also gave an EC50 (Yersinia enterocolitica) of 2300 µM.
In the case of `O=C1S/C(=C/c2cc([N+](=O)[O-])cc([N+](=O)[O-])c2O)C(=O)N1c1ccccc1`, the IC50 [1] is reported as 1.4 µM, the IC50 [2] is reported as 1.4 µM and the IC50 [4] is reported as “Not Active”. It also gave an IC50 [5] of 85 µM.
In the case of `O=P(O)(O)C12CC3CC(CC(C3)C1)C2`, the Ki [6] is reported as > 5000 µM.
For `O=C(O)c1cccc(S(=O)(=O)Nc2ccccc2C(=O)O)c1`, the IC50 [1] was 0.25 µM, the IC50 [2] was 0.22 µM and the IC50 [3] was “Not Active”. The IC50 [4] was “Not Active” and the IC50 [5] was 170 µM.
